High-throughput results: PubChem, Broad Institute
A selection: hits, their analogues and other compounds. The true share with any hit is near 2.4%.
CASP6 VEID inh: inhibitors of human caspase-6 | P55212 | purified caspase-6, Z-VEID-R110 cleavage fluorescence | hit rate 0.53% among 350,000 | inhibition, % at 12.5 µM;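 active means mean inhibition across replicates at least about 35%, with every replicate also reaching that limit, limit read from the data; inconclusive means only one of the two criteria met; inactive means neither criterion met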;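 further: 0% = median of neutral control wells and 100% = no fluorescence left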
Target sequence (P55212 24-179 limits assumed): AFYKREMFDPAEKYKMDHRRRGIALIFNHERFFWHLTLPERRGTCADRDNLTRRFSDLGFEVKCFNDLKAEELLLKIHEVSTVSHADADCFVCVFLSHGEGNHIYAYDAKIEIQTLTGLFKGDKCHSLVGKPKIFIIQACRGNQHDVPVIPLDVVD
Target sequence (P55212 194-293 limits assumed): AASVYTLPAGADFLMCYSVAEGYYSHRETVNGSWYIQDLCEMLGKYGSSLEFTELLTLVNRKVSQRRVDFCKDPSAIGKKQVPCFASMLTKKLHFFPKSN
PGC1a acetyl inh: modulators of PGC1a acetylation; U2OS PGC1a acetylation, AlphaScreen anti-acetyl-lysine; with virally co-expressed GCN5 acetyltransferase; inhibition, % at 15.6 µM; hit rate 0.17% among 350,000;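 active means every replicate shows inhibition of at least 40%; inconclusive means mean inhibition at least 40% but some replicate below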;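 further: 0% = neutral control wells and 100% = positive control wells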
S100A4 inh HTS: inhibitors of human S100A4 binding to myosin IIA peptide; P26447; S100A4/TAMRA-MyoIIA peptide fluorescence polarization; inhibition, % at 10.7 µM; hit rate 0.14% among 360,000; AID 652163;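 active means mean inhibition of at least 70% across replicates, with every replicate also reaching that level; inconclusive means mean inhibition reaches 70% but some replicates fall short; inactive means mean inhibition below 70%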
Target sequence (P26447 whole entry, looked up): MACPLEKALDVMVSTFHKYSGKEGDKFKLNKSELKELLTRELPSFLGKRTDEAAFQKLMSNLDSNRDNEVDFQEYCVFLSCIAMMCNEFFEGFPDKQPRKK
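Material: S100A4 monomer protein / Buffer or medium: 50 mM HEPES pH 7.2, 10 mM CaCl2, 100 mM KCl / Times: 5 min incubation before reading / Benchmarks: neutral control DMSO, positive control TFP / Reagent: labelled myosin peptide probe, 5 nM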
ERAP1 HTS inh: ERAP1 (human) enzyme inhibition; Q9NZ08; recombinant ERAP1, Leu-AMC fluorescence, 60 min; inhibition, % at 10.7 µM; hit rate 0.15% among 340,000;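 active means mean replicate inhibition of at least 30%, or all replicates individually reaching that 30% level; inactive means mean below 30% and not every replicate reaching it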;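 further: 0% = neutral control wells and 100% = L-leucinethiol positive control wells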
ARNT-TACC3 inh: disruptors of human ARNT/TACC3 interaction | inhibition, % at 9.99 µM | hit rate 0.66% among 390,000 | Q9Y6A5 | AlphaScreen His-ARNT PAS-B/GST-TACC3 binding, luminescence; TACC3 fragment carries E629A point mutation;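 active means mean inhibition of replicates at least 50% and at least half of replicates each reaching 50%; inconclusive means half or more replicates reach 50% but mean below 50%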;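 further: 0% = complete ARNT plus TACC3 wells and 100% = ARNT alone without TACC3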
rRNA inh HTS: selective bacterial rRNA inhibition in E. coli. E. coli WT GFP vs humanized-ribosome RFP mutants, fluorescence, 24 h; hits give low values; DMSO median 0, no signal -100. GFP signal change (wild-type ribosome), % (test concentration not listed). hit rate 1.6% among 350,000. AID 720706;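 active means significant combined selectivity score with lowered wild-type GFP, culture density cut under 30%, mutant RFP and density less affected; inactive means any of these conditions unmet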
* = called active by the depositor; ? = inconclusive; nt = not tested or not shown.

SMILES	CASP6 VEID inh	PGC1a acetyl inh	S100A4 inh HTS	ERAP1 HTS inh	ARNT-TACC3 inh	rRNA inh HTS
COc1cccc(-c2ccc3n(c2=O)C[C@H]2[C@H](CO)[C@@H](C(=O)NC4CCC4)N[C@@H]32)c1	-4	nt	-5	4	-9	3
COc1ccc(S(=O)(=O)Nc2ccc3c(c2)C(=O)N([C@H](C)CO)C[C@H](C)[C@H](CN(C)C(=O)NC(C)C)O3)cc1	nt	6	nt	nt	nt	1
CC(=O)Oc1cc(C(=O)OCC(=O)NC23CC4CC(CC(C4)C2)C3)cc(OC(C)=O)c1OC(C)=O	41*	-20	1	-11	-3	-34
CCOc1cc(NCc2ccccc2)c2ncn(C(C)C)c2c1	2	-10	-4	-5	15	-56
Cc1ccc(NCCCn2cnc3c(OCc4ccccc4)ncnc32)cc1C	2	-6	9	nt	7	-21*
NC(=O)CSc1nnc(-c2cccs2)n1Cc1ccco1	-1	-6	-2	-2	-3	3
C[C@@H]1CCCCO[C@@H](CN(C)S(C)(=O)=O)[C@@H](C)CN([C@H](C)CO)C(=O)c2cc(NC(=O)Nc3cccc4ccccc34)ccc2O1	-4	-1	9	1	8	1
COc1cccc(/C=N/NC(=O)c2c(-c3ccccc3)noc2C)c1OC	5	nt	-3	0	-4	-20*
Cc1cccc(NC(=O)c2nc[nH]c2C(=O)N(C)CCO)c1	-4	nt	-4	0	nt	-40*
O=C(C[C@@H]1C=C[C@@H](NC(=O)CN2CCOCC2)[C@@H](CO)O1)NCCc1ccncc1	-2	0	7	0	nt	-2
COc1ccc2c3c([nH]c2c1)[C@@H](CO)N(Cc1ccccc1F)CC31CCN(S(C)(=O)=O)CC1	nt	0	nt	nt	nt	2
Cc1ccc(NC(=S)Nc2cccc3cnccc23)cc1	80*	nt	4	6	7	-42
Cc1ccc(S(=O)(=O)N(C)C[C@H]2OCCCC[C@H](C)Oc3ccc(NC(=O)c4ccncc4)cc3C(=O)N([C@@H](C)CO)C[C@@H]2C)cc1	0	-4	-24	-2	15	-3
COCCNC(=O)c1onc(CSc2cc(C)ccc2C)c1C(=O)O	-7	0	-2	nt	-10	1
C/C(=N\N1CCN(Cc2ccc(Cl)cc2)CC1)c1ccc(F)cc1	-2	7	-5	3	9	-18*
O=C(N/N=C/c1ccccc1)c1cc(-c2ccc3c(c2)OCO3)n[nH]1	2	3	0	-1	nt	-20*
CN(C)CC(=O)Nc1ccc2c(c1)[C@H]1C[C@H](CC(=O)NCc3ccccn3)O[C@H](CO)[C@H]1O2	2	1	18	-2	-9	2
COc1cc2[nH]c(=S)nc(NCc3ccc(Cl)cc3)c2cc1OC	2	2	5	-4	34	-4
CCCS(=O)(=O)c1ccc(COC(=O)c2cccc(NC(=O)C(C)C)c2)cc1	-4	2	2	2	8	-39*
CN(c1ccccc1)S(=O)(=O)c1cccc(C(=O)OCC(=O)Nc2ccc(C(N)=O)cc2)c1	40*	1	8	-2	-1	nt
Cc1ccccc1C(=O)Nc1nnc(-c2ccncc2)o1	5	9	5	-2	37	-33*
Cc1sc2ncnc(N3CCC(C(=O)NNC(=O)COc4cccc(C(F)(F)F)c4)CC3)c2c1C	-5	nt	0	-1	nt	-19*
CCCCCOc1ccc(C2C(C(=O)c3ccc(C)o3)=C(O)C(=O)N2c2cc(C)on2)cc1 (stereo unspecified)	39*	2	-6	-2	16	-10
COc1cccc(NC(=O)N[C@H]2C=C[C@H](CC(=O)NCc3ccccn3)O[C@H]2CO)c1	0	4	-3	-3	nt	3
O=C(NC(=S)NCc1ccco1)c1ccc([N+](=O)[O-])cc1	2	nt	3	1	7	-5.5*
SMILES	CASP6 VEID inh	PGC1a acetyl inh	S100A4 inh HTS	ERAP1 HTS inh	ARNT-TACC3 inh	rRNA inh HTS
Cc1ccc(NC(=O)CN2C(=O)S/C(=C\c3cc(C)n(-c4cccc(C(=O)O)c4)c3C)C2=O)cc1	39*	7	42	7	6	-18
O=[N+]([O-])c1ccc(CC(Cl)c2ccccn2)cc1 (stereo unspecified)	1	6	-4	-1	1	-24*
N#Cc1c(N)nc2c(c1N)CC(=O)N2c1ccc(Cl)cc1	3	1	1	-7	3	-31*
CCN(c1ccccc1)S(=O)(=O)c1ccc(NC(=O)c2nc(S(C)(=O)=O)ncc2Cl)cc1	nt	nt	nt	nt	16	nt
NC(=O)c1ccccc1N/C=C/C(=O)c1ccco1	nt	13	nt	nt	-3	nt
CC(C)(C)N1NC2(CCCCC2)NC1=S	0	5	-7	-2	-3	nt
O=C(NCC[C@H]1CC[C@H](NC(=O)Nc2cc(F)ccc2F)[C@@H](CO)O1)Nc1ccc(Cl)cc1	nt	4	nt	nt	nt	-45
COc1ccc(C(=O)Cn2nnc(-c3ccccc3F)n2)cc1	0	-22	-14	-3	-2	-31*
O=C(CCc1ccccc1)N/N=C/c1cc(Br)ccc1O	1	nt	8	2	-4	-16*
CC(NC(=S)NC1CCCCC1)c1ccc(C(C)(C)C)cc1 (stereo unspecified)	42*	nt	0	-1	29	13
Cc1ccc(S(=O)(=O)NCC[C@H]2CC[C@H](NC(=O)Nc3cccc(F)c3)[C@@H](CO)O2)cc1	-1	-3	1	-4	0	-3
C=C(C)C(=O)Nc1cccc(C2=NOC3(C2)C[C@@H](C(N)=O)N(C(=O)/C=C/CC)C3)c1 (stereo partly specified)	44*	2	-4	0	1	3
COc1ccccc1NC(=O)N(C)C[C@H]1OCc2ccccc2-c2c(n(C)c3ccccc23)C(=O)N([C@@H](C)CO)C[C@@H]1C	1	-4	-15	-1	4	-4
CCOc1cc([N+](=O)[O-])cc(/C=N/NC(=O)c2c(-c3ccccc3)noc2C)c1O	nt	8	nt	nt	57*	nt
Cn1c(=O)[nH]c(=O)c2c1nc(CN1CCOCC1)n2CCc1ccccc1	nt	7	nt	nt	-3	nt
O=C(O)c1cccc(N2C(=O)c3ccc(Oc4ccc(Cl)cc4)cc3C2=O)c1	0	3	-1	5	-3	-36*
C[C@@H]1CN([C@@H](C)CO)S(=O)(=O)c2ccc(C#CC3CC3)cc2O[C@H]1CN(C)Cc1cncnc1	nt	-2	nt	nt	nt	-8
COc1ccc2nc(NC(=O)C34CC5CC(CC(NC(C)=O)(C5)C3)C4)sc2c1	5	-2	-2	0	0	-27*
